Calls of active or inactive are those of the source. The calls are words filed in the database; no cut-off is given here.
Columns and labels:
WM3629 = assay: (§1) Antiproliferative activity against human WM3629 cells after 24 hrs by MTT assay; assay type: functional
Outline: (§2)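 WM3629 cells (Wistar Institute) were kept in Tu2% medium. GI50 was determined by MTT as for A375P: 5 × 10³ cells/well, 24 h settling, 12-point threefold serial dilutions, and absorbance at 590 nm.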

A375P = assay: (§3) Antiproliferative activity against human A375P cells after 24 hrs by MTT assay; assay type: functional
Outline: (§4)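 A375P cells (ATCC) grown in DMEM with 10% FBS and 1% penicillin/streptomycin at 37 °C, 5% CO2. Detached with 0.05% trypsin–0.02% EDTA, seeded at 5 × 10³ cells/well, and left 24 h before 12-point threefold serial dilutions were added. Viability was read by MTT reduction (CellTiter 96) at 590 nm, and GI50 was derived.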

[1] = as §1; assay type: functional; conditions: WM3629, 24 h; outline: as §2
[2] = as §3; assay type: functional; outline: as §4
[3] = target: T1, RAF proto-oncogene serine/threonine-protein kinase (Homo sapiens, UniProt P04049); assay: Inhibition of human cRAF using [33P-ATP] as a substrate by scintillation counting
Outline: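 Run 40 min at room temperature, then stopped with 3% phosphoric acid. Spotted on P30 filter mat, washed in 75 mM phosphoric acid and methanol, dried, and scintillation-counted. IC50 came from a profiler service.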

Rattus norvegicus = organism: Rattus norvegicus; assay: Inhibition of rat AMPK; conditions: concentration not given here
Outline: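 Part of an outsourced radiometric kinase panel of 30 kinases, tested at a single concentration of 10 µM. Read-out is percent inhibition of kinase activity.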

[4] = target: Tyrosine-protein kinase JAK2 (Homo sapiens) (UniProt O60674); assay: Inhibition of human JAK2; conditions: concentration not given here
Outline: (§5)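 Tested in an outsourced 30-kinase profiling service panel at a single concentration of 10, with percent inhibition reported.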

[5] = target: Insulin receptor (Homo sapiens) (UniProt P06213); assay: Inhibition of human IR; conditions: concentration not given here; outline: as §5
[6] = target: Cytoplasmic tyrosine-protein kinase BMX (Homo sapiens) (UniProt P51813); assay: Inhibition of human BMX; conditions: concentration not given here; outline: as §5
[7] = target: Receptor-type tyrosine-protein kinase FLT3 (Homo sapiens) (UniProt P36888); assay: Inhibition of human Flt3; conditions: concentration not given here; outline: as §5
[8] = target: Tyrosine-protein kinase BTK (Homo sapiens) (UniProt Q06187); assay: Inhibition of human BTK; conditions: concentration not given here; outline: as §5
[9] = target: Ribosomal protein S6 kinase beta-1 (Homo sapiens) (UniProt P23443); assay: Inhibition of human p701S6K; conditions: concentration not given here; outline: as §5
[10] = target: Macrophage colony-stimulating factor 1 receptor (Homo sapiens) (UniProt P07333); assay: Inhibition of human FMS; conditions: concentration not given here; outline: as §5
[11] = target: Inhibitor of nuclear factor kappa-B kinase subunit beta (Homo sapiens) (UniProt O14920); assay: Inhibition of human IKK-beta; conditions: concentration not given here; outline: as §5
[12] = target: Hepatocyte growth factor receptor (Homo sapiens) (UniProt P08581); assay: Inhibition of human Met; conditions: concentration not given here; outline: as §5
[13] = target: Tyrosine-protein kinase receptor UFO (Homo sapiens) (UniProt P30530); assay: Inhibition of human AXL; conditions: concentration not given here; outline: as §5
[14] = target: Casein kinase II (Homo sapiens) (UniProt P67870+P68400+P19784); assay: Inhibition of human CK2; assay type: protein-complex assay; conditions: concentration not given here; outline: as §5
[15] = target: Angiopoietin-1 receptor (Homo sapiens) (UniProt Q02763); assay: Inhibition of human Tie2; conditions: concentration not given here; outline: as §5
[16] = target: Tyrosine-protein kinase ABL1 (Homo sapiens) (UniProt P00519); assay: Inhibition of human ABL; conditions: concentration not given here; outline: as §5
[17] = target: ALK tyrosine kinase receptor (Homo sapiens) (UniProt Q9UM73); assay: Inhibition of human ALK; conditions: concentration not given here; outline: as §5
[18] = target: Aurora kinase A (Homo sapiens) (UniProt O14965); assay: Inhibition of human aurora A; conditions: concentration not given here; outline: as §5
[19] = target: Fibroblast growth factor receptor 1 (Homo sapiens) (UniProt P11362); assay: Inhibition of human FGFR1; conditions: concentration not given here; outline: as §5
[20] = target: Insulin-like growth factor 1 receptor (Homo sapiens) (UniProt P08069); assay: Inhibition of human IGF1R; conditions: concentration not given here; outline: as §5
[21] = target: Platelet-derived growth factor receptor alpha (Homo sapiens) (UniProt P16234); assay: Inhibition of human PDGFRalpha; conditions: concentration not given here; outline: as §5
[22] = target: Mast/stem cell growth factor receptor Kit (Homo sapiens) (UniProt P10721); assay: Inhibition of human cKIT; conditions: concentration not given here; outline: as §5
[23] = target: Vascular endothelial growth factor receptor 2 (Homo sapiens) (UniProt P35968); assay: Inhibition of human KDR; conditions: concentration not given here; outline: as §5
[24] = target: BDNF/NT-3 growth factors receptor (Homo sapiens) (UniProt Q16620); assay: Inhibition of human TrkB; conditions: concentration not given here; outline: as §5
[25] = target: Ephrin type-A receptor 1 (Homo sapiens) (UniProt P21709); assay: Inhibition of human EphA1; conditions: concentration not given here; outline: as §5
[26] = target: Proto-oncogene tyrosine-protein kinase Src (Homo sapiens) (UniProt P12931); assay: Inhibition of human cSRC; conditions: concentration not given here; outline: as §5
[27] = target: T1, RAF proto-oncogene serine/threonine-protein kinase; assay: Inhibition of human RAF; conditions: concentration not given here
Outline: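 Human C-Raf (5–10 mU) incubated with 0.66 mg/mL myelin basic protein in 25 mM Tris pH 7.5, 0.02 mM EGTA, 10 mM Mg acetate. Spotted on P30 filter, washed in 75 mM phosphoric acid and methanol, then scintillation counted. Outsourced profiling service.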

[28] = target: Cyclin-dependent kinase 5/CDK5 activator 1 (Homo sapiens) (UniProt Q00535+Q15078); assay: Inhibition of human CDK5/p35; assay type: protein-complex assay; conditions: concentration not given here; outline: as §5
[29] = target: Cyclin-dependent kinase 2/cyclin E1 (Homo sapiens) (UniProt P24864+P24941); assay: Inhibition of human CDK2/cyclin E; assay type: protein-complex assay; conditions: concentration not given here; outline: as §5
[30] = target: Tyrosine-protein kinase SYK (Homo sapiens) (UniProt P43405); assay: Inhibition of human SYK; conditions: concentration not given here
[31] = target: Serine/threonine-protein kinase PLK1 (Homo sapiens) (UniProt P53350); assay: Inhibition of human PLK1; conditions: concentration not given here; outline: as §5

T1 sequence (P04049 whole entry): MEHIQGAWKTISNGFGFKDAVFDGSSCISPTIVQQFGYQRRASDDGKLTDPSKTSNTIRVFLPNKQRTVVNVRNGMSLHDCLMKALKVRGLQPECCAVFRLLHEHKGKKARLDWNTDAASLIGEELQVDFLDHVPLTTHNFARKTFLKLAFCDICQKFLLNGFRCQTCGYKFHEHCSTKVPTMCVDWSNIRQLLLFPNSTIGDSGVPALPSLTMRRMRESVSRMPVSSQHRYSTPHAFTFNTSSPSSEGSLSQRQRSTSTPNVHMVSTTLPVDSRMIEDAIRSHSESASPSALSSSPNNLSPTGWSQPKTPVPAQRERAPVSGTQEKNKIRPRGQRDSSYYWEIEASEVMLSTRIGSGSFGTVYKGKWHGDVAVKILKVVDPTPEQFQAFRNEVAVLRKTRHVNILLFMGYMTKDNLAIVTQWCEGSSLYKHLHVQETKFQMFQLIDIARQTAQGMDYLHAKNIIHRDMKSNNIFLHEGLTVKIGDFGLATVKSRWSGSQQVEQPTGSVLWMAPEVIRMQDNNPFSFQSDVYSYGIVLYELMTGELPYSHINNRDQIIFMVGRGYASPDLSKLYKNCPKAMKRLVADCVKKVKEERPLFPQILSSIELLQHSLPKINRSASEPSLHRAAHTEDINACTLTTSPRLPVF
Sequence of Hepatocyte growth factor receptor (Homo sapiens) (P08581 whole entry): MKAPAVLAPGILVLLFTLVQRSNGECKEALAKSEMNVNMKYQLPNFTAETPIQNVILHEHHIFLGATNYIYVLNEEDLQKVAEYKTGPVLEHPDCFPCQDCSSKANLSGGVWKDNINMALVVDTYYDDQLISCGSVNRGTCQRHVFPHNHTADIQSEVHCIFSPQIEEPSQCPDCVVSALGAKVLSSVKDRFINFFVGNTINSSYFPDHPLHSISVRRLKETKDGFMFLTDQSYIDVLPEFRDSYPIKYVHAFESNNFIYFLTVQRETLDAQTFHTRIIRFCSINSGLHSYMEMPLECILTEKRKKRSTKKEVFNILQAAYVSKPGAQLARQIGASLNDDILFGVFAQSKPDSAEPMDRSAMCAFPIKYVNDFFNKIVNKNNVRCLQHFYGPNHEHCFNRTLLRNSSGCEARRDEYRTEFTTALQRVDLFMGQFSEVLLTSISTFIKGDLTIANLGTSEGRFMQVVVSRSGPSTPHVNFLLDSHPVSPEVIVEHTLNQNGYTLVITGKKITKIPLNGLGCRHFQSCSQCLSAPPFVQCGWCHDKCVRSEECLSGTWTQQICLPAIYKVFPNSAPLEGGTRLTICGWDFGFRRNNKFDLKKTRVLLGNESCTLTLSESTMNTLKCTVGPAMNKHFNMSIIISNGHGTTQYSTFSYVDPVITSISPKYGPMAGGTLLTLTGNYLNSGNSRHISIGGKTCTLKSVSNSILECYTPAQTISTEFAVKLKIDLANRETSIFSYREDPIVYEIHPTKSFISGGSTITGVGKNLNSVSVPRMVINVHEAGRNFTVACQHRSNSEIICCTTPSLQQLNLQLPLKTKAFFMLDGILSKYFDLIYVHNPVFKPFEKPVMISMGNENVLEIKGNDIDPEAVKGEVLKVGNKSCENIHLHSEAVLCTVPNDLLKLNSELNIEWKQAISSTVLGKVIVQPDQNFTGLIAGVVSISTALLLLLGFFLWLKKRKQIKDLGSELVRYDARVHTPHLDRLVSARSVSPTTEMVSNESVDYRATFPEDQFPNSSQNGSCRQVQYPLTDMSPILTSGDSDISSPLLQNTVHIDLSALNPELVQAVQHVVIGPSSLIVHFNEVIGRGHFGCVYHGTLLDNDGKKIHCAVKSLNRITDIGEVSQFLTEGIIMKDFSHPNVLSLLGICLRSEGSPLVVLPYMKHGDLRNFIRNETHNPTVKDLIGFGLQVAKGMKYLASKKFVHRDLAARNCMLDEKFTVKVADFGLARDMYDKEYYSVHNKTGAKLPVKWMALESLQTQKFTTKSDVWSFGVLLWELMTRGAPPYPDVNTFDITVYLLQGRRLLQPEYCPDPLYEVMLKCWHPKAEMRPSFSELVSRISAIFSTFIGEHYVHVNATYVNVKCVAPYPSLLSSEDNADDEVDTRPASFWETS
Sequence of Insulin-like growth factor 1 receptor (Homo sapiens) (P08069 31-736 limits assumed): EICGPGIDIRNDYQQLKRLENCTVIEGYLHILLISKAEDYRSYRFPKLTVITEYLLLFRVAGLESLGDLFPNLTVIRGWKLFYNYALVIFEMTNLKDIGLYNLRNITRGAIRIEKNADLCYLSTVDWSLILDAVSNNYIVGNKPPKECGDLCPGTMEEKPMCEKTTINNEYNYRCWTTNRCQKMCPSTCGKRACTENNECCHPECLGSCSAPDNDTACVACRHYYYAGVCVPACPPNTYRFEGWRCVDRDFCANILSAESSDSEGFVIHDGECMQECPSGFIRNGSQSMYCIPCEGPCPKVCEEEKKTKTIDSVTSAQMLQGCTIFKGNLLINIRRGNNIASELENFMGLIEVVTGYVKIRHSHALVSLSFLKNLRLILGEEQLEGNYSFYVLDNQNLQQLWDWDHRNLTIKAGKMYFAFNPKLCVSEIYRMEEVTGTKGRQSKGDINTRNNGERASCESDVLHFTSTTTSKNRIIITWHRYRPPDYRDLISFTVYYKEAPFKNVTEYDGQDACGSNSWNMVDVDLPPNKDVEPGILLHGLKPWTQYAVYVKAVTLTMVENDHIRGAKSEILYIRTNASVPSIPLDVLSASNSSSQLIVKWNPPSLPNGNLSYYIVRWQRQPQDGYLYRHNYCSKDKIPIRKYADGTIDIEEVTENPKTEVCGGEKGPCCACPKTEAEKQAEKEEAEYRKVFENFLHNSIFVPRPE
Sequence of Insulin-like growth factor 1 receptor (Homo sapiens) (P08069 741-1367 limits assumed): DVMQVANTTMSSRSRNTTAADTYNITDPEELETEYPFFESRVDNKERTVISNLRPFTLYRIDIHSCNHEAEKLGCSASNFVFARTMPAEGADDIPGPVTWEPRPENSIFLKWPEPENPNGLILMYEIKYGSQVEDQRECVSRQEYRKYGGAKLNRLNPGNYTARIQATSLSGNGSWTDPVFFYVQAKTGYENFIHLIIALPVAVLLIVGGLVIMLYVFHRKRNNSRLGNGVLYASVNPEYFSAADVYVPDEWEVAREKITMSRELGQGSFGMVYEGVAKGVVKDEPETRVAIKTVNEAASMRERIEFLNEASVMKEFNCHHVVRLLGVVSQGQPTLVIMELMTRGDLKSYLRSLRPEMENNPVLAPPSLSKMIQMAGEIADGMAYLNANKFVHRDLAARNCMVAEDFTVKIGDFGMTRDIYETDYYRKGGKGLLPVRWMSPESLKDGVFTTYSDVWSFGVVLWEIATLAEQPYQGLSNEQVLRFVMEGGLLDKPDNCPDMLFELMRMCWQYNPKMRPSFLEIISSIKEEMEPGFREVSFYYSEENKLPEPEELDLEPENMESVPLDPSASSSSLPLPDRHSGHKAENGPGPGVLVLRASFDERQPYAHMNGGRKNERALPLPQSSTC
Sequence of Receptor-type tyrosine-protein kinase FLT3 (Homo sapiens) (P36888 whole entry): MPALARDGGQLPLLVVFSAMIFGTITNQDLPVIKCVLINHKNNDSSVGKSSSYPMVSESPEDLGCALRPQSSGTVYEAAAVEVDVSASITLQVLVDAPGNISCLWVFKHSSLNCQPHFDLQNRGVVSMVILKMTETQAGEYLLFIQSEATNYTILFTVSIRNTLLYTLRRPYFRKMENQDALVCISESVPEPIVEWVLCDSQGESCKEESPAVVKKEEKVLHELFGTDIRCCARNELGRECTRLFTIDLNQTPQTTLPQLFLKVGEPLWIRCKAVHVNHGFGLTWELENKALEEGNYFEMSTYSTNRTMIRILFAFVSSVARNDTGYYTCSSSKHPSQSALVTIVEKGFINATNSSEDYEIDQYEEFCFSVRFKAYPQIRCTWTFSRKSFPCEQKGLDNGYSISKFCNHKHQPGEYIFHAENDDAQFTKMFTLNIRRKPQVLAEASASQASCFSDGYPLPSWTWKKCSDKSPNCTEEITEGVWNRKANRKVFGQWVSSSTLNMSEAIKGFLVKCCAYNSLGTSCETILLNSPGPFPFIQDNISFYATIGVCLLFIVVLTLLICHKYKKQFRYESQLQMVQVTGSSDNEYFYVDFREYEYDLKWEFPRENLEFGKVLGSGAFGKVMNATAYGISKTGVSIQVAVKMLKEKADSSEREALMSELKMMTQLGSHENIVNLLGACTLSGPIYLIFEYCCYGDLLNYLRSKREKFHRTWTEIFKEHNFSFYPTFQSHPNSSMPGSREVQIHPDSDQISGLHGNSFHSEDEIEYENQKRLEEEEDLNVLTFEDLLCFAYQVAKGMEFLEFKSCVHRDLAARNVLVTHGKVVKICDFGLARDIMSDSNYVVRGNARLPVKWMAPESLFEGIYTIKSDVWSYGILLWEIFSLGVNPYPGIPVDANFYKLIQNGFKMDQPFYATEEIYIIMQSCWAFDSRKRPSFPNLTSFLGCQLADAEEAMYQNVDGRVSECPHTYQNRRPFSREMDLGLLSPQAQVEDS
Sequence of Cytoplasmic tyrosine-protein kinase BMX (Homo sapiens) (P51813 whole entry): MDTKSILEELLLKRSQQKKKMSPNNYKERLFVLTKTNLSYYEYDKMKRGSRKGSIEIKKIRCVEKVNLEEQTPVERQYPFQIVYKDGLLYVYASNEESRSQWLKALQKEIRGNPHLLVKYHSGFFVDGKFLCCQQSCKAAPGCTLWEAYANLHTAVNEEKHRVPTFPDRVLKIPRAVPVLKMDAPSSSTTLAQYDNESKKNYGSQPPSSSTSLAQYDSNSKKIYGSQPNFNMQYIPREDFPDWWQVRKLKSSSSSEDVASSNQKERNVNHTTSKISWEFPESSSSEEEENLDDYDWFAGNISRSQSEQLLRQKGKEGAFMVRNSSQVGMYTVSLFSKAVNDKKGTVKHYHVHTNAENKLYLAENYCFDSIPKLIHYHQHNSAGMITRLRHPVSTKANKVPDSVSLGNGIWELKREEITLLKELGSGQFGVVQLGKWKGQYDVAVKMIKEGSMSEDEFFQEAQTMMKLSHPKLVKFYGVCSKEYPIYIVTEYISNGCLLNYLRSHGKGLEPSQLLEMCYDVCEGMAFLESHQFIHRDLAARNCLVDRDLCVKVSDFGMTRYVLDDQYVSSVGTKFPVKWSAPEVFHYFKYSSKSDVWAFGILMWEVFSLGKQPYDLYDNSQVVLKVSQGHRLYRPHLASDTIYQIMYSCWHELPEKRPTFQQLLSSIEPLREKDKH

Structure (SMILES): Cc1ccc2nc(NC(=O)Nc3ccc(-c4nc5[nH]ncc5[nH]4)c(C)c3)sc2c1
- GI50 (WM3629): inactive
- GI50 (A375P): inactive

Structure (SMILES): COc1ccc(Cn2ncc3[nH]c(-c4cc(NC(=O)Nc5cc(Cl)cc(C(F)(F)F)c5)ccc4C)nc32)cc1
- GI50 [1]: > 100 µM
- GI50 [2]: > 100 µM

Structure (SMILES): Cc1ccc(NC(=O)Nc2c(F)cc(F)c(C)c2F)cc1-c1nc2c(cnn2Cc2ccccc2)[nH]1
- GI50 [1]: 1.29 µM
- GI50 [2]: 7.73 µM

Structure (SMILES): Cc1ccc(NC(=O)Nc2cc(N3CCOCC3)cc(C(F)(F)F)c2)cc1-c1nc2c(cnn2Cc2ccccc2)[nH]1
- IC50 ([3]; read-out: IC50): 0.156 µM
- GI50 [1]: 0.72 µM
- GI50 [2]: 4.29 µM

Structure (SMILES): Cc1cc(NC(=O)Nc2cc(Cl)cc(C(F)(F)F)c2)ccc1-c1nc2c(cnn2Cc2ccccc2)n1C
- IC50 [3]: Not Active
- GI50 [1]: 0.56 µM
- GI50 [2]: 4.16 µM

Structure (SMILES): Cc1ccc(NC(=O)Nc2cc(N3CCOCC3)cc(C(F)(F)F)c2)cc1-c1nc2c(cnn2Cc2ccccc2)n1C
- GI50 [1]: > 100 µM
- GI50 [2]: > 100 µM

Structure (SMILES): O=C(Nc1ccc(-c2nc3c(cnn3Cc3ccccc3)[nH]2)cc1)Nc1ccc(Cl)c(Cl)c1
- GI50 [1]: 42.8 µM
- GI50 [2]: > 100 µM

Structure (SMILES): Cc1ccc(NC(=O)Nc2cccc(Cl)c2Cl)cc1-c1nc2[nH]ncc2[nH]1
- GI50 (WM3629): inactive
- GI50 (A375P): inactive

Structure (SMILES): Cc1cc(NC(=O)Nc2cc(N3CCOCC3)cc(C(F)(F)F)c2)ccc1-c1nc2[nH]ncc2[nH]1
- GI50 (WM3629): inactive
- GI50 [2]: > 100 µM

Structure (SMILES): Cc1ccc(NC(=O)c2cc(N3CCOCC3)cc(C(F)(F)F)c2)cc1-c1nc2[nH]ncc2[nH]1
- GI50 (WM3629): inactive
- GI50 (A375P): inactive

Structure (SMILES): Cc1c(F)cc(F)c(NC(=O)Nc2ccc(-c3nc4c(cnn4Cc4ccccc4)[nH]3)cc2)c1F
- GI50 [1]: 0.98 µM
- GI50 [2]: 51.7 µM

Structure (SMILES): CNC(=O)c1cc(Oc2ccc(NC(=O)Nc3ccc(Cl)c(C(F)(F)F)c3)cc2)ccn1 [SORAFENIB]
- GI50 [1]: 0.65 µM
- GI50 [2]: 5.58 µM

Structure (SMILES): Cc1cn(-c2cc(NC(=O)Nc3ccc(-c4nc5[nH]ncc5[nH]4)c(C)c3)cc(C(F)(F)F)c2)cn1
- inhibition (Rattus norvegicus): 5%
- inhibition [4]: 0%
- inhibition [5]: 0%
- inhibition [6]: 16%
- inhibition [7]: 53%
- inhibition [8]: 10%
- inhibition [9]: 4%
- inhibition [10]: 42%
- inhibition [11]: 16%
- inhibition [12]: 0%
- inhibition [13]: 6%
- inhibition [14]: 8%
- inhibition [15]: 82%
- inhibition [16]: 37%
- inhibition [17]: 61%
- inhibition [18]: 10%
- IC50 ([3]; read-out: IC50): 0.05 µM
- inhibition [19]: 26%
- inhibition [20]: 35%
- GI50 [1]: 0.86 µM
- inhibition [21]: 0%
- inhibition [22]: 0%
- inhibition [23]: 8%
- inhibition [24]: 62%
- inhibition [25]: 30%
- GI50 [2]: 2.24 µM
- inhibition [26]: 20%
- inhibition [27]: 96%
- inhibition [28]: 0%
- inhibition [29]: 33%
- inhibition [30]: 16%
- inhibition [31]: 8%

Structure (SMILES): COc1ccc(Cn2ncc3[nH]c(-c4ccc(NC(=O)Nc5nc6ccc(C)cc6s5)cc4C)nc32)cc1
- GI50 (WM3629): inactive
- GI50 (A375P): inactive

Structure (SMILES): Cc1ccc(NC(=O)Nc2cc(Cl)cc(C(F)(F)F)c2)cc1-c1nc2c(cnn2Cc2ccccc2)n1C
- GI50 [1]: 5.85 µM
- GI50 [2]: 56.3 µM

Structure (SMILES): O=C(Nc1ccc(-c2nc3c(cnn3Cc3ccccc3)[nH]2)cc1)Nc1cc(Cl)cc(C(F)(F)F)c1
- IC50 ([3]; read-out: IC50): 0.37 µM
- GI50 [1]: 0.75 µM
- GI50 [2]: 6.65 µM

Structure (SMILES): Cc1ccc(NC(=O)Nc2cc(Cl)cc(C(F)(F)F)c2)cc1-c1nc2[nH]ncc2[nH]1
- GI50 [1]: > 100 µM
- GI50 [2]: > 100 µM

Structure (SMILES): Cc1cc(NC(=O)Nc2cccc(Cl)c2Cl)ccc1-c1nc2[nH]ncc2[nH]1
- GI50 (WM3629): inactive
- GI50 (A375P): inactive

Structure (SMILES): COc1ccc(Cn2ncc3[nH]c(-c4cc(NC(=O)Nc5c(F)cc(F)c(C)c5F)ccc4C)nc32)cc1
- GI50 [1]: > 100 µM
- GI50 [2]: > 100 µM

Structure (SMILES): Cc1cc(NC(=O)Nc2cc(Cl)cc(C(F)(F)F)c2)ccc1-c1nc2[nH]ncc2[nH]1
- GI50 [1]: 14.4 µM
- GI50 [2]: > 100 µM

Structure (SMILES): COc1ccc(Cn2ncc3[nH]c(-c4cc(NC(=O)Nc5ccc(Cl)c(Cl)c5)ccc4C)nc32)cc1
- IC50 ([3]; read-out: IC50): 0.839 µM
- GI50 [1]: 1.35 µM
- GI50 [2]: 15.3 µM

Structure (SMILES): COc1ccc(Cn2ncc3[nH]c(-c4ccc(NC(=O)Nc5cc(N6CCOCC6)cc(C(F)(F)F)c5)cc4C)nc32)cc1
- GI50 [1]: > 100 µM
- GI50 [2]: > 100 µM

Structure (SMILES): Cc1ccc(NC(=O)c2cc(Cl)cc(C(F)(F)F)c2)cc1-c1nc2c(cnn2Cc2ccccc2)[nH]1
- IC50 ([3]; read-out: IC50): 0.146 µM
- GI50 [1]: 1.14 µM
- GI50 [2]: 2.06 µM

Structure (SMILES): COc1ccc(Cn2ncc3c2nc(-c2ccc(NC(=O)Nc4cc(Cl)cc(C(F)(F)F)c4)cc2C)n3C)cc1
- GI50 [1]: 3.77 µM
- GI50 [2]: 51.5 µM

Structure (SMILES): Cc1ccc(NC(=O)Nc2cc(Cl)cc(C(F)(F)F)c2)cc1-c1nc2c(cnn2Cc2ccccc2)[nH]1
- IC50 ([3]; read-out: IC50): 0.076 µM
- GI50 [1]: 0.85 µM
- GI50 [2]: 3.79 µM

Reference: ChEMBL document CHEMBL1155528, “1,4-dihydropyrazolo[4,3-d]imidazole phenyl derivatives: a novel type II Raf kinase inhibitors” (Bioorg Med Chem Lett, 2010)
